High-throughput results deposited in PubChem by several laboratories.
The entries come from a sample that favours hits as a whole.
V-ATPase pHluor: alters yeast V-ATPase proton transport; S. cerevisiae, pHLuorin cytosolic pH fluorescence; response, % at 10 µM; actives 0.37% (n = 350,000); AID 504577; in the data active means response mostly above about 7.3%, no sharp cut-off; inactive means mostly below about 5.4%; further: actives read high
TbMetRS inhib: Trypanosoma brucei MetRS inhibition | purified T. brucei MetRS, ATP depletion, Kinase-Glo luminescence | actives 0.4% (n = 360,000) | inhibition, % at 11.9 µM;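 active means inhibition above a per-plate cutoff of the control wells' mean inhibition plus 3 SD, cut at about 5.5% in these data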;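 further: 0% = DMSO wells median and 100% = median of wells with control inhibitor compound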
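Material – parasite MetRS enzyme · Medium – HEPES-MgCl2-KCl buffer plus DTT, spermine, BSA, pyrophosphatase · Reagent – ATP, methionine and E. coli bulk tRNA substrates · Times – 15 min enzyme-compound preincubation, 2 h reaction, 10 min detection, 25 °C · Measured by – luminescence of leftover ATP · Evaluation – percent inhibition relative to median high and low control wells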
XBP1 UPR activ: adaptive UPR (XBP1) activation; CHO-XBP1 luciferase reporter, IRE1-XBP1 UPR activation, luminescence; percent of tunicamycin response, DMSO as zero; actives 0.33% (n = 330,000); activation, % at 20 µM;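 active means versus positive control, 20 µM dose yields 30% or more activation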;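 further: 100% = tunicamycin at 10 µg/mL and 0% = DMSO only wells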
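Material: CHO-XBP1 cells stably carrying IRE1-XBP1-driven luciferase reporter / Amount: 1000 cells per well / Compound: 20 µM, 1% DMSO / Times: 6 h treatment, 37 °C / Detection: luciferase luminescence / Measure: % activation of reporter signal versus tunicamycin and DMSO controls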
UPR CHOP act: activators of apoptotic arm of unfolded protein response (CHOP) | activation, % at 10 µM | actives 0.34% (n = 330,000) | CHO-CHOP luciferase reporter, UPR activation, luminescence; percent of tunicamycin response over DMSO baseline;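 active means at 10 µM dose, activation of 40% or more, normalized to positive control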;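 further: 100% = tunicamycin at 10 µg/mL and 0% = DMSO alone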
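Material: CHO-CHOP cells, stable luciferase reporter of PERK-eIF2a-CHOP signalling; quantity: 500 reporter cells seeded per well; buffer or medium: F12 medium containing 10% fetal bovine serum; compound: one dose, 10 µM in 0.5% DMSO; incubation: 6 h compound treatment, 37 °C; measured by: Steady-Glo luciferase luminescence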
CHOP inh: CHOP inhibition in unfolded protein response; CHO-K1 CHOP-promoter luciferase, tunicamycin-induced, 15-18 h; inhibition, % at 10 µM; actives 3.8% (n = 220,000);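 active means compounds that reduced the stress-induced luciferase reporter signal by more than about 70% of percent inhibition, limit read from the data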;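 further: 0% = tunicamycin plus vehicle and 100% = wells without tunicamycin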
CHOP inh conf: confirmation of CHOP induction inhibitors | AID 504437 | CHO-CHOP promoter luciferase reporter, tunicamycin-induced, luminescence | shares compounds with CHOP inh | actives 45% (n = 2,100) | inhibition, % at 10 µM;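 active means mean of three repeat readings of reporter signal inhibition above a set limit, cut at about 70% in these data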;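 further: 0% = tunicamycin plus vehicle and 100% = wells lacking tunicamycin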
Active calls of the source: *.

`Clc1ccc2c(N/N=C/c3cccc(Br)c3)ccnc2c1` gave V-ATPase pHluor 1, TbMetRS inhib -1, CHOP inh 105* and CHOP inh conf 32.
`Cc1ccc(NC(=O)COC(=O)c2ccc(C)c(S(=O)(=O)N3CCOCC3)c2)cc1` gave V-ATPase pHluor -2, TbMetRS inhib 0, XBP1 UPR activ -2 and UPR CHOP act 1.
For O=C(N/N=C/c1ccc(F)cc1)c1c(O)c2ccccc2[nH]c1=O the results were V-ATPase pHluor -1, TbMetRS inhib 0, XBP1 UPR activ 8, UPR CHOP act 3, CHOP inh 101* and CHOP inh conf 72*.
Cc1ccsc1C1CC(=O)OC2=C1C(=O)CC(C)(C)C2 (stereo not drawn) was read as XBP1 UPR activ -1, UPR CHOP act -1 and CHOP inh -28.
For COc1ccccc1C(=O)Nc1sc2c(c1C#N)CCC2 the results were V-ATPase pHluor 1, TbMetRS inhib 0, XBP1 UPR activ -2 and UPR CHOP act 3.
Screening COc1cc(C=NNc2ccccc2)ccc1OC(=O)c1ccccc1 returned V-ATPase pHluor -2 and TbMetRS inhib 0.
Screening COC(=O)c1sc(NC(=O)CSc2nnnn2-c2cccc(OC)c2)nc1C returned V-ATPase pHluor 5, TbMetRS inhib 0, XBP1 UPR activ -2, UPR CHOP act -2 and CHOP inh 55.
O=C1c2sc3nc4ccccc4n3c2C(=O)N1c1ccccc1Cl was read as V-ATPase pHluor 10*, TbMetRS inhib -1, XBP1 UPR activ -1, UPR CHOP act 4, CHOP inh 106* and CHOP inh conf -5.
Screening COc1ccc(CCNC(=O)c2nnn(-c3ccccc3OC)c2N)cc1OC returned V-ATPase pHluor 0, TbMetRS inhib -1, XBP1 UPR activ 1, UPR CHOP act 2 and CHOP inh 25.
Cc1cccc(C)c1NC(=O)C(c1ccnc2ccccc12)N1CCN(CCN(C)C)CC1 (stereo not drawn) was read as TbMetRS inhib -1.
For Fc1ccc(-n2nnnc2-c2cnc(-c3cccs3)nc2C(F)(F)F)cc1 the results were V-ATPase pHluor 1, TbMetRS inhib -1, XBP1 UPR activ -6, UPR CHOP act 0, CHOP inh 105* and CHOP inh conf 121*.
Screening O=C(Nc1ccccc1O)c1c(O)c2c([nH]c1=O)CCCC2 returned V-ATPase pHluor -1, TbMetRS inhib -1, XBP1 UPR activ 2, UPR CHOP act 7, CHOP inh 103* and CHOP inh conf 126*.
`C/C=C/C=N/Nc1nc(-c2ccc([N+](=O)[O-])cc2)cs1` gave V-ATPase pHluor 10, TbMetRS inhib 0, XBP1 UPR activ 2, UPR CHOP act 0, CHOP inh 98* and CHOP inh conf -9.
Screening O=C(N/N=C/C(Br)=C/c1ccccc1)c1cc(-c2ccco2)[nH]n1 returned V-ATPase pHluor -2, TbMetRS inhib 0, XBP1 UPR activ 1, UPR CHOP act 5, CHOP inh 103* and CHOP inh conf 8.
Screening N#CC1=C(N)OC2=C(CCC/C2=C/c2ccoc2)C1c1ccoc1 (stereo not drawn) returned CHOP inh -26.
`CCCCn1c(SCC(=O)Nc2cc(C(F)(F)F)cc(C(F)(F)F)c2)nnc1C(CC)N(C)C` (stereo not drawn) gave V-ATPase pHluor 4, TbMetRS inhib -1, XBP1 UPR activ 3, UPR CHOP act 2 and CHOP inh 63.
`Cc1ccc(C(C)C)c(OCC(=O)NN=C(CCl)CCl)c1` gave XBP1 UPR activ -2, UPR CHOP act 10, CHOP inh 106* and CHOP inh conf 8.
For CC[C@@H]1CC=C[C@H]2[C@H]1C(=O)N(Cc1ccccc1)[C@H]2c1ccoc1 the results were V-ATPase pHluor -3, TbMetRS inhib 0, XBP1 UPR activ -2, UPR CHOP act 19, CHOP inh 101* and CHOP inh conf 137*.
`COc1ccc(N=c2ssnc2Cl)cc1` gave V-ATPase pHluor 3, TbMetRS inhib 0, XBP1 UPR activ -3, UPR CHOP act 5, CHOP inh 109* and CHOP inh conf 2.
For COC(=O)[C@]12CCCCC=C1N(CCc1ccc(OC)c(OC)c1)C(=O)[C@H](CC(=O)NCCc1ccccc1OC)C2 the results were TbMetRS inhib 0.
Screening NC(=NCCc1ccccc1)c1cccc([N+](=O)[O-])c1 returned V-ATPase pHluor 0, TbMetRS inhib 1, XBP1 UPR activ -5 and UPR CHOP act -1.
Screening CCN1C(=O)C(O)(CC(=O)/C=C/C=C/c2ccccc2)c2ccccc21 (stereo not drawn) returned V-ATPase pHluor 3, TbMetRS inhib 0, XBP1 UPR activ -1, UPR CHOP act 1 and CHOP inh -15.
For Oc1[nH]c2ccccc2c1N=Nc1ccc(F)cc1 the results were V-ATPase pHluor -9, TbMetRS inhib 0, XBP1 UPR activ 1, UPR CHOP act 0, CHOP inh 97* and CHOP inh conf 59.
For Nc1ncnc2c1nc(Sc1ccc(Cl)cc1)n2C1OC2COP(=O)(O)O[C@@H]2[C@@H]1O (stereo partly drawn) the results were CHOP inh -16.
For CCC(C)Sc1nc2c(c(=O)[nH]c(=O)n2C)n1Cc1ccc(Cl)cc1 (stereo not drawn) the results were V-ATPase pHluor -4, TbMetRS inhib -2, XBP1 UPR activ 6, UPR CHOP act -1, CHOP inh 98* and CHOP inh conf 103*.
Cc1cccc(-c2noc(-c3csc([C@@H]4C[C@H](O)[C@@H](CO)O4)n3)n2)c1 was read as TbMetRS inhib 0.
